Here are results for four molecules from ChEMBL document CHEMBL1130202, “Biologically active heteroarotinoids exhibiting anticancer activity and decreased toxicity” (J Med Chem, 1997).

The species entered for data set [1] is Mus musculus. Put plainly: Effect of compound on Spleen to body weight ratios in mice at low dose. It is filed as functional. Summed up:
(§1)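 Male B6D2F1 mice dosed daily by gavage with compound in corn oil; vehicle 1 (corn oil) controls run to termination on day 65. Low, mid 1, mid 2 and high dose groups, with dosage increases partway through the study. Organ-to-body weight ratios (×1000) taken at necropsy on day 65, reported as mean ± SD for 4 to 8 animals and as % difference from vehicle.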

For data set [2], the species on record is Mus musculus. Kind of data set: Enlarged lymph in gross pathological observations in mice with hypervitaminosis A at mid dose 1 with gross observations/total number of mice in group; 0/16. It is filed as functional, organism-based.
The species named for data set [3] is Mus musculus. Kind of data set: Alopecia in mice observed at mid dose 1 with Hypervitaminosis; 1/16. In kind it is functional, organism-based.
For data set [4], the species on record is Mus musculus. Kind of data set: Enlarged lymph in gross pathological observations in mice with hypervitaminosis A at mid dose 2 with gross observations/total number of mice in group; 2/16. In kind it is functional, organism-based.
For data set [5], the species on record is Mus musculus. Put plainly: Skin scaling in mice at mid dose 1 with Hypervitaminosis; 1/16. It is filed as functional, organism-based.
The species named for data set [6] is Mus musculus. Put plainly: Fracture incidence in mouse at mid dose 2; 0/8.
The species entered for data set [7] is Mus musculus. Put plainly: Enlarged lymph in gross pathological observations in mice with hypervitaminosis A at low dose with gross observations/total number of mice in group; 6/16. It is filed as functional, organism-based.
The species entered for data set [8] is Mus musculus. Put plainly: Effect of compound on thymus to body weight ratios in mice at high dose on day 65; all the animals died by day 65. It is filed as functional, organism-based. Summed up: (§2)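 Male B6D2F1 mice were dosed daily by gavage in corn oil, with TTNPB given at 0.1–0.8 or 0.01/0.05 mg/kg/day. Thymus-to-body weight ratio (×1000) was taken at necropsy on day 65 against vehicle 1, or on day 25 for the 0.01/0.05 groups against vehicle 2. Mean ± SD of 4–8 animals, reported as % difference from vehicle.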

The species named for data set [9] is Mus musculus. Kind of data set: Effect of compound on serum Alkaline phosphatase levels in mice at low dose on day 36. It is filed as functional. In outline:
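Male B6D2F1 mice dosed daily by oral gavage in corn oil at low, mid 1, mid 2 or high dose. Blood sampled on set days (8, 29, 36, 65) for clinical chemistry, serum alkaline phosphatase and triglycerides. Group mean ± SD reported as % relative to vehicle 1; significance p < 0.05 versus corn oil vehicle.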

For data set [10], the species on record is Mus musculus. Put plainly: Enlarged spleen in Gross pathological observations in mice with hypervitaminosis A at low dose with gross observations/total number of mice in group; 3/16. In kind it is functional, organism-based.
For data set [11], the species on record is Mus musculus. Kind of data set: Effect of compound on adrenal to body weight ratios in mice at high dose on day 65; all the animals died by day 65. It is filed as functional, organism-based. Summed up: as §1
Data set [12] is filed under the species Mus musculus. Kind of data set: Fracture incidence in mouse at low dose; 2/8.
Data set [13] is filed under the species Mus musculus. Put plainly: Fracture incidence in mouse at mid dose 1; 5/8.
Data set [14] deals with Mus musculus. Put plainly: Effect of compound on Spleen to body weight ratios in mice at 0.2 mg/kg/day dose on day 65; dead by day 65. It is filed as functional, organism-based. In outline: as §1
Data set [15] relates to Mus musculus. Kind of data set: Effect of compound on right testicle to body weight ratios in mice at 0.4 mg/kg/day dose on day 65. It is filed as functional, organism-based.
Data set [16] deals with Mus musculus. Put plainly: Alopecia observed at 0.01 mg/kg/day dose in mice with hypervitaminosis; 6/8. It is filed as functional, organism-based.
Data set [17] concerns Mus musculus. Kind of data set: Alopecia observed at 0.05 mg/kg/day dose in mice with hypervitaminosis; 8/8. It is filed as functional, organism-based.
Data set [18] relates to Mus musculus. Put plainly: Effect of compound on thymus to body weight ratios in mice at 0.1 mg/kg/day dose; all the animals died by day 65. It is filed as functional, organism-based. In outline:
as §2

For data set [19], the system named is Mus musculus. Kind of data set: Effect of compound on thymus to body weight ratios in mice at 0.8 mg/kg/day dose; all the animals died by day 65. In kind it is functional, organism-based. Summed up:
as §2

The subject of data set [20] is Mus musculus. Kind of data set: Alopecia observed at 0.8 mg/kg/day dose in mice with hypervitaminosis; 3/16. In kind it is functional, organism-based.
Data set [21] concerns Mus musculus. Put plainly: Avoiding pressure on limbs at 0.1 mg/kg/day dose in mice hypervitaminosis; 0/16. It is filed as functional, organism-based. The settings on record: Limb.
Data set [22] has as its system Mus musculus. Kind of data set: Avoiding pressure on limbs at 0.2 mg/kg/day dose in mice with hypervitaminosis; 0/16. It is filed as functional, organism-based. To be noted: Limb.
For data set [23], the system named is Mus musculus. Put plainly: Avoiding pressure on limbs at 0.4 mg/kg/day dose in mice with hypervitaminosis; 0/16. In kind it is functional, organism-based. The settings on record: Limb.
The subject of data set [24] is Mus musculus. Put plainly: Enlarged lymph in gross pathological observations with hypervitaminosis A in mice at 0.4 mg/kg/day dose with gross observations/total number of animals in group; 12/16. In kind it is functional, organism-based.
Data set [25] relates to Mus musculus. Put plainly: Enlarged lymph in gross pathological observations with hypervitaminosis A in mice at 0.8 mg/kg/day dose with gross observations/total number of animals in group; 8/16. It is filed as functional, organism-based.
Data set [26] relates to Mus musculus. Put plainly: Enlarged spleen in Gross pathological observations with hypervitaminosis A at 0.01 mg/kg/day dose with gross observations/total number of animals in group; 5/8. It is filed as functional, organism-based.
Data set [27] relates to Mus musculus. Kind of data set: Enlarged spleen in Gross pathological observations with hypervitaminosis A in mice at 0.1 mg/kg/day dose with gross observations/total number of animals in group; 4/16. In kind it is functional, organism-based.
The test system of data set [28] is Mus musculus. Put plainly: Skin scaling at 0.05 mg/kg/day in mice with hypervitaminosis; 8/8. It is filed as functional, organism-based.
Data set [29] concerns Mus musculus. Kind of data set: Skin scaling at 0.1 mg/kg/day in mice with hypervitaminosis; 14/16. In kind it is functional, organism-based.
A short description of data set [30]: Mortality rate in mice at 0.1 mg/kg/day; range (12-24). The settings on record: mouse, in vivo. It is filed as ADME, organism-based. Summed up:
(§3)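 Male B6D2F1 mice given compound daily by gavage in corn oil at the stated dose levels, with corn oil vehicle controls. Deaths counted as animals found dead or sacrificed moribund, with day(s) of death recorded. Heteroarotinoid groups ran to day 65 and low-dose reference groups to day 25.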

The nature of data set [31]: Mortality rate in mice at 0.2 mg/kg/day; range (8-19). It is filed as ADME, organism-based. To be noted: mouse, in vivo. Summed up:
as §3

Data set [32] relates to Mus musculus. Put plainly: Fracture incidents in mouse at 0.01 mg/kg/day; 1/7.
The subject of data set [33] is Mus musculus. Kind of data set: Fracture incidents in mouse at 0.05 mg/kg/day; 7/8.
Data set [34] has as its system Mus musculus. Kind of data set: Fracture incidents in mouse at 0.4 mg/kg/day; 3/12.
For data set [35], the system named is Mus musculus. Kind of data set: Effects of retinoids on thymus to body weight ratios in mice at 0.01 mg/kg/day dose.
Data set [36] deals with Mus musculus. Kind of data set: Effect of compound on adrenal to body weight ratios in mice at 0.01 mg/kg/day dose; measured on day 25.
Data set [37] is filed under the species Mus musculus. Kind of data set: Alopecia in mice observed at low dose with Hypervitaminosis; 0/16. In kind it is functional, organism-based.
For data set [38], the species on record is Mus musculus. Put plainly: Effect of compound on serum triglycerides levels in mice at mid dose 2 on day 36. It is filed as functional. Summed up: (§4)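 Male B6D2F1 mice were gavaged daily with compound in corn oil at low, mid 1, mid 2 or high dose. Serum triglycerides and circulating white blood cells were measured on the stated day (8, 29, 36, 65). Values are group mean ± SD expressed as % relative to corn-oil vehicle, with significance at p ≤ 0.05.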

Data set [39] is filed under the species Mus musculus. Put plainly: Effect of compound on serum triglycerides levels in mice at mid dose 2 on day 8. In kind it is functional. In outline:
as §4

The species named for data set [40] is Mus musculus. Put plainly: Enlarged spleen in Gross pathological observations in mice with hypervitaminosis A at mid dose 1 with gross observations/total number of mice in group; 1/16. In kind it is functional, organism-based.
The species entered for data set [41] is Mus musculus. Kind of data set: Skin scaling in mice at mid dose 1 with Hypervitaminosis; 0/16. In kind it is functional, organism-based.
Data set [42] is filed under the species Mus musculus. Put plainly: Mortality rate in mice in mid dose 2. In kind it is functional. In outline:
as §3

The source made the active and inactive calls. The rule behind the calls is not given here.

With `CC(/C=C/C=C(\C)c1ccc2c(c1)C(C)(C)CCS2)=C\C(=O)O`, in the data set filed under Mus musculus [1], the Activity was determined as 2.1. Moreover, the result in the data set filed under Mus musculus [2], in the data set filed under Mus musculus [3], in the data set listed under Mus musculus [4], in the data set filed under Mus musculus [5] and in the data set listed under Mus musculus [6] was inactive.
Consider `C/C(=C\c1ccc(C(=O)O)cc1)c1ccc2c(c1)C(C)(C)CCO2`, for which the Activity entry in the data set listed under Mus musculus [7] was “Weak activity”; in the data set listed under Mus musculus [8], “Toxic”; in the data set filed under Mus musculus [9], 77.4; in the data set listed under Mus musculus [11] it was “Toxic”; in the data set filed under Mus musculus [12], “Weak activity”; in the data set filed under Mus musculus [13], “Weak activity”. In addition, the result in the data set filed under Mus musculus [10] was inactive.
Turning to `C/C(=C\c1ccc(C(=O)O)cc1)c1ccc2c(c1)C(C)(C)CCC2(C)C`, the Activity result with Mus musculus [14] is “Toxic”; with Mus musculus [15] it was “Toxic”; in the data set on Mus musculus [18] it was “Toxic”; in the data set with Mus musculus [19], “Toxic”; in the data set on Mus musculus [25] it was “Weak activity”; in the data set on Mus musculus [26], “Weak activity”. The Activity entry with Mus musculus [27] is “Weak activity”; in the data set with Mus musculus [34] it was “Weak activity”; in the data set on Mus musculus [35], “Toxic”; in the data set with Mus musculus [36], “Toxic”. Besides, the result with Mus musculus [16], with Mus musculus [17], in the data set on Mus musculus [24], with Mus musculus [28], in the data set with Mus musculus [29] and with Mus musculus [33] was Active. The outcome in the data set on Mus musculus [20], with Mus musculus [21], in the data set on Mus musculus [22], in the data set on Mus musculus [23] and in the data set with Mus musculus [32] was inactive. Further, the Mortality was 7 day of death in data set [30] and 6 day of death in data set [31].
As to `CC(/C=C/C=C(\C)c1ccc2c(c1)C(C)(C)CCO2)=C\C(=O)O`, the outcome in the data set filed under Mus musculus [37], in the data set filed under Mus musculus [40] and in the data set listed under Mus musculus [41] was inactive. Further, the Activity came to 195.9 in the data set listed under Mus musculus [38] and 112.3 in the data set listed under Mus musculus [39]. For the same molecule, in the data set filed under Mus musculus [42], the Mortality is recorded as 0 day of death.
